Data published in ChEMBL document CHEMBL4138242, “Synthesis and antibacterial evaluation of novel cationic chalcone derivatives possessing broad spectrum antibacterial activity” (Eur J Med Chem, 2018).
Active and inactive are the calls of the source.

How the values were obtained:
Staphylococcus aureus [1] = assay: Antibacterial activity against methicillin-resistant Staphylococcus aureus clinical isolate 1207007 after 16 to 20 hrs by broth microdilution method; format: functional
Method in brief: (§1)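 CLSI broth microdilution in Mueller-Hinton broth. A 4-6 h culture was diluted to about 10⁶ CFU/mL and mixed 1:1 with compound dilutions prepared at 256 to 0.5 µg/mL from aqueous stocks. Plates were incubated at 37 °C for 16-20 h and read visually for MIC. Each concentration was run in duplicate, and the experiment was repeated at least twice. Vancomycin and meropenem were comparators.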

Salmonella enterica = assay: Antibacterial activity against Salmonella enterica ATCC 13076 after 16 to 20 hrs by broth microdilution method; format: functional
Method in brief: (§2)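 Broth microdilution per CLSI. Bacteria grown 4-6 h (about 10⁸ CFU/mL), then diluted to about 10⁶ CFU/mL. Medium: Mueller-Hinton broth, except Luria-Bertani broth for E. coli. Compounds in sterile water, twofold series 256-0.5 µg/mL, mixed 1:1 with inoculum, 37 °C for 16-20 h. MIC is the lowest concentration without visible growth. Duplicate wells; experiment repeated at least twice.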

Staphylococcus aureus [2] = assay: Antibacterial activity against Staphylococcus aureus ATCC 29213 at sub MIC after 20 passages; format: functional, organism-based
Method in brief: (§3)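 The MIC was first measured by broth microdilution. Cells grown at MIC/2 were then carried into a fresh MIC assay after each 24 h, repeated over 20 serial passages. Norfloxacin (S. aureus) and colistin (E. coli) served as control antibiotics. Resistance was defined as a >4-fold rise over the original MIC.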

Klebsiella pneumoniae [3] = assay: Antibacterial activity against drug-resistant carbapenemase producing Klebsiella pneumoniae clinical isolate KP-14-8 after 16 to 20 hrs by broth microdilution method; format: functional; method in brief: as §1
Staphylococcus aureus [4] = assay: Disruption of 24 hrs cultured Staphylococcus aureus ATCC 29213 biofilm assessed as decrease in cell viability in biofilm after 24 hrs by crystal violet staining-based assay; format: functional, organism-based
Staphylococcus aureus [5] = assay: Antibacterial activity against Staphylococcus aureus ATCC 29213 after 16 to 20 hrs by broth microdilution method; format: functional; method in brief: as §2
Klebsiella pneumoniae [6] = assay: Antibacterial activity against drug-resistant carbapenemase producing Klebsiella pneumoniae clinical isolate KP-14-3 after 16 to 20 hrs by broth microdilution method; format: functional; method in brief: as §1
Escherichia coli [7] = assay: Induction of cytoplasmic membrane depolarization in Escherichia coli ATCC 25922 at 10 to 20 ug/ml measured every 2 mins for 12 mins by DiSC35 dye-based fluorescence assay; format: functional, organism-based
Method in brief: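 Mid-log cells (~10⁸ CFU/mL) were suspended in PBS (S. aureus) or HEPES/glucose/KCl with EDTA (E. coli). They were preloaded with DiSC3(5) for 30 min (S. aureus) or 40 min (E. coli), and baseline fluorescence was read for 8 min. Compound was added to 20 µg/mL final, and fluorescence (ex 622/em 670 nm) was read every 2 min for 12 min. Water served as control.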

Escherichia coli [8] = assay: Antibacterial activity against drug-resistant NDM1 producing Escherichia coli clinical isolate Ecl-13-62 after 16 to 20 hrs by broth microdilution method; format: functional; method in brief: as §1
Staphylococcus aureus [9] = assay: Disruption of 24 hrs cultured Staphylococcus aureus ATCC 29213 biofilm assessed as cell viability in biofilm at 16 ug/ml after 24 hrs by crystal violet staining-based assay (reference value: 15.96 log10CFU/ml); format: functional
Escherichia coli [10] = assay: Antibacterial activity against Escherichia coli ATCC 25922 at sub MIC after 20 passages; format: functional, organism-based; method in brief: as §3
Staphylococcus aureus [11] = assay: Bactericidal activity against methicillin-resistant Staphylococcus aureus in presence of 50% sheep serum after 20 to 24 hrs; format: functional; details: read-out: MBC99.9
Method in brief: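 MRSA at 10⁵ CFU/mL in 50% MHB plus 50% sheep serum, plasma or defibrinated blood; serum and plasma were obtained by centrifugation at 3,500 rpm for 10 min. Aqueous dilutions prepared at 512-4 µg/mL were added 1:3 to the suspension and incubated for 20-24 h at 37 °C. Well contents (20 µL) were plated on MHA for 20-24 h, and MBC was the concentration giving no colonies.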

Escherichia coli [12] = assay: Antibacterial activity against drug-resistant NDM1 producing Escherichia coli clinical isolate CF-13-61 after 16 to 20 hrs by broth microdilution method; format: functional; method in brief: as §1
Staphylococcus aureus [13] = assay: Bactericidal activity against Staphylococcus aureus ATCC 29213 preincubated with 50% sheep plasma at 512 ug/ml for 3 to 6 hrs followed by compound serial dilution and subsequent bacterial inoculation measured after 20 to 24 hrs; format: functional; details: read-out: MBC99.9
Method in brief: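 Compound at 512 µg/mL in 50% water/50% sheep plasma, preincubated at 37 °C for 0, 3 or 6 h. Then serially diluted (256-4 µg/mL) and combined 50:150 µL with S. aureus at 10⁵ CFU/mL, 37 °C for 20-24 h. MBC determined by plating; three parallel samples.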

Klebsiella pneumoniae [14] = assay: Antibacterial activity against drug-resistant carbapenemase producing Klebsiella pneumoniae clinical isolate KP-14-45 after 16 to 20 hrs by broth microdilution method; format: functional; method in brief: as §1
Klebsiella pneumoniae [15] = assay: Antibacterial activity against drug-resistant carbapenemase producing Klebsiella pneumoniae clinical isolate KP-13-54 after 16 to 20 hrs by broth microdilution method; format: functional; method in brief: as §1
Staphylococcus aureus [16] = assay: Antibacterial activity against methicillin-resistant Staphylococcus aureus clinical isolate 0906202 after 16 to 20 hrs by broth microdilution method; format: functional; method in brief: as §1
Klebsiella pneumoniae [17] = assay: Antibacterial activity against drug-resistant carbapenemase producing Klebsiella pneumoniae clinical isolate KP-14-2 after 16 to 20 hrs by broth microdilution method; format: functional; method in brief: as §1
Klebsiella pneumoniae [18] = assay: Antibacterial activity against drug-resistant carbapenemase producing Klebsiella pneumoniae clinical isolate KP-14-4 after 16 to 20 hrs by broth microdilution method; format: functional; method in brief: as §1
Klebsiella pneumoniae [19] = assay: Antibacterial activity against drug-resistant carbapenemase producing Klebsiella pneumoniae clinical isolate KP-14-5 after 16 to 20 hrs by broth microdilution method; format: functional; method in brief: as §1
Escherichia coli [20] = assay: Antibacterial activity against Escherichia coli ATCC 25922 after 16 to 20 hrs by broth microdilution method; format: functional; method in brief: as §2
Escherichia coli [21] = assay: Antibacterial activity against drug-resistant NDM1 producing Escherichia coli clinical isolate CF-15-61 after 16 to 20 hrs by broth microdilution method; format: functional; method in brief: as §1
[22] = Hemolytic activity in sheep RBC after 1 hr; format: ADME, cell-based, Ovis aries, Erythrocyte; details: sheep red blood cells (erythrocytes)
Method in brief: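 Sheep red blood cells (150 µL suspension) mixed with 50 µL of compound dilutions (5120-10 µg/mL), 1 h at 37 °C, then centrifuged. Supernatant read at 540 nm. Percent hemolysis calculated relative to RBC-only control (0%) and 0.1% Triton X-100 (100%).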

Escherichia coli [23] = assay: Antibacterial activity against drug-resistant NDM1 producing Escherichia coli clinical isolate 1460 after 16 to 20 hrs by broth microdilution method; format: functional; method in brief: as §1
Escherichia coli [24] = assay: Antibacterial activity against drug-resistant NDM1 producing Escherichia coli clinical isolate SM-15-84 after 16 to 20 hrs by broth microdilution method; format: functional; method in brief: as §1
Staphylococcus aureus [25] = assay: Antibacterial activity against methicillin-resistant Staphylococcus aureus clinical isolate 1105183 cono7 after 16 to 20 hrs by broth microdilution method; format: functional; method in brief: as §1
Escherichia coli [26] = assay: Induction of inner membrane permeabilization in Escherichia coli ATCC 25922 at 10 to 20 ug/ml measured every 2 mins for 12 mins by propidium iodide staining-based fluorescence assay; format: functional, organism-based
Method in brief: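 Mid-log cells (~10⁸ CFU/mL) were suspended in PBS (S. aureus) or HEPES/glucose/KCl (E. coli). They were preincubated with propidium iodide for 30 min (S. aureus) or 40 min (E. coli), and baseline fluorescence was read for 8 min. Compound was added to 20 µg/mL final, and fluorescence (ex 535/em 617 nm) was read every 2 min for 12 min.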

## CCCCCCCC[N+](C)(C)CC(=O)Nc1ccc(C(=O)/C=C/c2ccccc2F)cc1.[Cl-]
Staphylococcus aureus [1]
  MIC: 0.25 µg/mL
Salmonella enterica
  MIC: 4 µg/mL
Staphylococcus aureus [2]
  Activity: Active
Klebsiella pneumoniae [3]
  MIC: 4 µg/mL
Staphylococcus aureus [4]
  Activity: Dose-dependent effect
Staphylococcus aureus [5]
  MIC: 0.5 µg/mL
Klebsiella pneumoniae [6]
  MIC: 8 µg/mL
Escherichia coli [7]
  Activity: Active
Escherichia coli [8]
  MIC: 4 µg/mL
Staphylococcus aureus [9]
  Activity: 10.95 log10CFU/ml
Escherichia coli [10]
  Activity: Active
Staphylococcus aureus [11]
  MBC: 32 µg/mL
Escherichia coli [12]
  MIC: 4 µg/mL
Staphylococcus aureus [13]
  MBC: 16 µg/mL
Klebsiella pneumoniae [14]
  MIC: 8 µg/mL
Klebsiella pneumoniae [15]
  MIC: 4 µg/mL
Staphylococcus aureus [16]
  MIC: 4 µg/mL
Klebsiella pneumoniae [17]
  MIC: 16 µg/mL
Klebsiella pneumoniae [18]
  MIC: 4 µg/mL
Klebsiella pneumoniae [19]
  MIC: 4 µg/mL
Escherichia coli [20]
  MIC: 2 µg/mL
Escherichia coli [21]
  MIC: 4 µg/mL
[22]
  HC50 at 1 h: 137 µg/mL
Escherichia coli [23]
  MIC: 4 µg/mL
Escherichia coli [24]
  MIC: 16 µg/mL
Staphylococcus aureus [25]
  MIC: 1 µg/mL
Escherichia coli [26]
  Activity: Active
